Measured values reported in ChEMBL document CHEMBL3779892, “Increasing the binding affinity of VEGFR-2 inhibitors by extending their hydrophobic interaction with the active site: Design, synthesis and biological evaluation of 1-substituted-4-(4-methoxybenzyl)phthalazine derivatives” (Eur J Med Chem, 2016).

Tests used:
Type in all cases: functional
NCI-H322M = test: Growth inhibition of human NCI-H322M cells at 10 uM after 48 hrs by sulforhodamine B assay; details: read-out: GI
How it was run: (§1)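 Run at NCI on the 60-line panel. Cells grown in RPMI 1640 with 5% FBS and 2 mM L-glutamine, plated at 5000–40,000 cells/well by doubling time, and held 24 h at 37 °C before dosing. Drug (DMSO stock) given at a single final 10 µM in triplicate wells for 48 h. Adherent cells fixed with cold TCA (10% final), suspension cells with 16% TCA. SRB stain read at 515 nm. Percent growth from Tz, C and Ti.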

[1] = Growth inhibition of human LOXIMVI cells at 10 uM after 48 hrs by sulforhodamine B assay; details: LOX IMVI, read-out: GI; how it was run: as §1
T47D = test: Growth inhibition of human T47D cells at 10 uM after 48 hrs by sulforhodamine B assay; details: read-out: GI
How it was run: (§2)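 NCI-60 panel, adherent cells grown in RPMI 1640 with 5% FBS and 2 mM L-glutamine, plated at 5000–40,000 cells/well and preincubated 24 h at 37 °C, 5% CO2. 10 µM final compound from DMSO stock, triplicate wells, 48 h. Fixed with cold TCA (10% final, 60 min, 4 °C) and stained with 0.4% SRB. Absorbance read at 515 nm; growth calculated against time-zero and control wells.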

[2] = Growth inhibition of human UO31 cells at 10 uM after 48 hrs by sulforhodamine B assay; details: UO-31, 48 h, read-out: GI; how it was run: as §2
[3] = Growth inhibition of human SF539 cells at 10 uM after 48 hrs by sulforhodamine B assay; details: SF-539, 48 h, read-out: GI; how it was run: as §1
[4] = Growth inhibition of human HCT15 cells at 10 uM after 48 hrs by sulforhodamine B assay; details: HCT-15, 48 h, read-out: GI; how it was run: as §1
A549 = test: Growth inhibition of human A549 cells at 10 uM after 48 hrs by sulforhodamine B assay; details: A549, 48 h, read-out: GI; how it was run: as §1
MCF7 = test: Growth inhibition of human MCF7 cells at 10 uM after 48 hrs by sulforhodamine B assay; details: MCF7, 48 h, read-out: GI; how it was run: as §1
[5] = Growth inhibition of human Caki1 cells at 10 uM after 48 hrs by sulforhodamine B assay; details: CAKI-1, 48 h, read-out: GI; how it was run: as §1
[6] = Growth inhibition of human OVCAR4 cells at 10 uM after 48 hrs by sulforhodamine B assay; details: OVCAR-4, 48 h, read-out: GI; how it was run: as §1
[7] = Growth inhibition of human SNB19 cells at 10 uM after 48 hrs by sulforhodamine B assay; details: SNB-19, 48 h, read-out: GI; how it was run: as §1
CCRF-CEM = test: Growth inhibition of human CCRF-CEM cells at 10 uM after 48 hrs by sulforhodamine B assay; details: read-out: GI; how it was run: as §1
ACHN = test: Growth inhibition of human ACHN cells at 10 uM after 48 hrs by sulforhodamine B assay; details: read-out: GI; how it was run: as §1
[8] = Growth inhibition of human UACC62 cells at 10 uM after 48 hrs by sulforhodamine B assay; details: UACC-62, 48 h, read-out: GI; how it was run: as §2
NCI-H226 = test: Growth inhibition of human NCI-H226 cells at 10 uM after 48 hrs by sulforhodamine B assay; details: NCI-H226, 48 h, read-out: GI; how it was run: as §1
K562 = test: Growth inhibition of human K562 cells at 10 uM after 48 hrs by sulforhodamine B assay; details: K562, 48 h, read-out: GI; how it was run: as §1
[9] = Growth inhibition of human OVCAR5 cells at 10 uM after 48 hrs by sulforhodamine B assay; details: OVCAR-5, 48 h, read-out: GI; how it was run: as §1
[10] = Growth inhibition of human HOP92 cells at 10 uM after 48 hrs by sulforhodamine B assay; details: HOP-92, 48 h, read-out: GI; how it was run: as §1
HT-29 = test: Growth inhibition of human HT-29 cells at 10 uM after 48 hrs by sulforhodamine B assay; details: HT-29, 48 h, read-out: GI; how it was run: as §1
[11] = Growth inhibition of human SKOV3 cells at 10 uM after 48 hrs by sulforhodamine B assay; details: SK-OV-3, 48 h, read-out: GI; how it was run: as §1
U-251 = test: Growth inhibition of human U251 cells at 10 uM after 48 hrs by sulforhodamine B assay; details: U-251, 48 h, read-out: GI; how it was run: as §2
MDA-MB-231 = test: Growth inhibition of human MDA-MB-231 cells at 10 uM after 48 hrs by sulforhodamine B assay; details: MDA-MB-231, 48 h, read-out: GI; how it was run: as §1
[12] = Growth inhibition of human NCI-ADR-RES cells at 10 uM after 48 hrs by sulforhodamine B assay; details: read-out: GI; how it was run: as §1
M14 = test: Growth inhibition of human M14 cells at 10 uM after 48 hrs by sulforhodamine B assay; details: M14, 48 h, read-out: GI; how it was run: as §1
[13] = Growth inhibition of human RXF393 cells at 10 uM after 48 hrs by sulforhodamine B assay; details: RXF 393, 48 h, read-out: GI; how it was run: as §1
NCI-H460 = test: Growth inhibition of human NCI-H460 cells at 10 uM after 48 hrs by sulforhodamine B assay; details: NCI-H460, 48 h, read-out: GI; how it was run: as §1
[14] = Growth inhibition of human COLO205 cells at 10 uM after 48 hrs by sulforhodamine B assay; details: COLO 205, 48 h, read-out: GI; how it was run: as §1
[15] = Growth inhibition of human IGROV1 cells at 10 uM after 48 hrs by sulforhodamine B assay; details: IGROV-1, 48 h, read-out: GI; how it was run: as §1
[16] = Growth inhibition of human OVCAR8 cells at 10 uM after 48 hrs by sulforhodamine B assay; details: OVCAR-8, 48 h, read-out: GI; how it was run: as §1
NCI-H23 = test: Growth inhibition of human NCI-H23 cells at 10 uM after 48 hrs by sulforhodamine B assay; details: NCI-H23, 48 h, read-out: GI; how it was run: as §1
[17] = Growth inhibition of human BT549 cells at 10 uM after 48 hrs by sulforhodamine B assay; details: BT-549, 48 h, read-out: GI; how it was run: as §1
SK-MEL-28 = test: Growth inhibition of human SK-MEL-28 cells at 10 uM after 48 hrs by sulforhodamine B assay; details: SK-MEL-28, 48 h, read-out: GI; how it was run: as §1
[18] = Growth inhibition of human SF295 cells at 10 uM after 48 hrs by sulforhodamine B assay; details: SF-295, 48 h, read-out: GI; how it was run: as §1
NCI-H522 = test: Growth inhibition of human NCI-H522 cells at 10 uM after 48 hrs by sulforhodamine B assay; details: NCI-H522, 48 h, read-out: GI; how it was run: as §1
[19] = Growth inhibition of human HOP62 cells at 10 uM after 48 hrs by sulforhodamine B assay; details: HOP-62, 48 h, read-out: GI; how it was run: as §1
[20] = Growth inhibition of human SF268 cells at 10 uM after 48 hrs by sulforhodamine B assay; details: SF-268, 48 h, read-out: GI; how it was run: as §1
Malme-3M = test: Growth inhibition of human MALME-3M cells at 10 uM after 48 hrs by sulforhodamine B assay; details: read-out: GI; how it was run: as §1

Work on COc1ccc(Cc2nnc(Nc3ccc(NC(=O)Nc4ccc(OC)cc4)cc3)c3ccccc23)cc1 yielded an inhibition of growth at 10 µM (NCI-H322M) of under 30%, an inhibition of growth at 10 µM [1] of under 30% and an inhibition of growth at 10 µM (T47D) of 42%. It also gave an inhibition of growth at 10 µM [2] of under 30%, an inhibition of growth at 10 µM [3] of 49% and an inhibition of growth at 10 µM [4] of 39%. The inhibition of growth at 10 µM (A549) was under 30%, the inhibition of growth at 10 µM (MCF7) was 30% and the inhibition of growth at 10 µM [5] was under 30%. The inhibition of growth at 10 µM [6] was under 30%, the inhibition of growth at 10 µM [7] was under 30% and the inhibition of growth at 10 µM (CCRF-CEM) was 40%. It also gave an inhibition of growth at 10 µM (ACHN) of 32%, an inhibition of growth at 10 µM [8] of under 30% and an inhibition of growth at 10 µM (NCI-H226) of under 30%. The inhibition of growth at 10 µM (K562) was under 30%, the inhibition of growth at 10 µM [9] was under 30% and the inhibition of growth at 10 µM [10] was under 30%. The inhibition of growth at 10 µM (HT-29) was 34%, the inhibition of growth at 10 µM [11] was under 30% and the inhibition of growth at 10 µM (U-251) was 49%. It also gave an inhibition of growth at 10 µM (MDA-MB-231) of 46%, an inhibition of growth at 10 µM [12] of under 30% and an inhibition of growth at 10 µM (M14) of under 30%. For the same molecule, the inhibition of growth at 10 µM [13] was 100%, the inhibition of growth at 10 µM (NCI-H460) was under 30% and the inhibition of growth at 10 µM [14] was under 30%. It also gave an inhibition of growth at 10 µM [15] of under 30%, an inhibition of growth at 10 µM [16] of under 30% and an inhibition of growth at 10 µM (NCI-H23) of under 30%. The inhibition of growth at 10 µM [17] was 31%, the inhibition of growth at 10 µM (SK-MEL-28) was under 30% and the inhibition of growth at 10 µM [18] was 81%. It also gave an inhibition of growth at 10 µM (NCI-H522) of 36%, an inhibition of growth at 10 µM [19] of 33% and an inhibition of growth at 10 µM [20] of under 30%. It also gave an inhibition of growth at 10 µM (Malme-3M) of 31%.
